Source: the RNAGym collection of RNA variant scans (doi:10.1038/s41586-018-0170-7)

B1: tRNA (parent)
chain: GUUCCGUUGGCGUAAUGGUAACGCGUCUCCCUCCUAAGGAGAAGACUGCGGGUUCGAGUCCCGUACGGAACG

Variants of: B1
Assay: yeast fitness, log relative to wild type (ln ratio); higher = fitter; tRNA-Arg(CCU), competitive growth, 37 C, 1 M NaCl
In short: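 BY4742 cells without the chromosomal tRNA-Arg(CCU) gene carried a combinatorial variant library on a HIS3 centromeric plasmid, from two independent transformations. After 4 generations in SC-HIS at 30 °C, pools spent ~6.5 generations (~26.5 h) in SC-HIS 1M NaCl at 37 °C, giving three outputs per input, and 125 bp paired-end Illumina reads counted the variants. Fitness is the natural log of each genotype's generations over the wild type's, with generations taken as OD-scaled log2 output/input frequency weighted by inverse variance across replicates.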

| Variant | yeast fitness (ln) |
| --- | --- |
| ACUCCAUUGGCGUAAUGGUAACGCGUCUCCCUCCUAAGGAGACGAUUGCGGGUUCGAGUCCCGUACGGGGUG | -0.119 |
| ACUCCAUUGGCGUAAUGGUAACGCGUUUCCCUCCUAAGGAGAAGACUGCGGGUUCGAGUCCCGUACGGAACG | -0.0466 |
| ACUCCAUUGGCGUAAUGGUAACGCGUCUCCCUCCUAAGGAGACGAUUGCGGGUUCGAGUCCCGUAUGGAAUG | -0.246 |
| ACUCCAUUGGCGUAAUGGUAACGCGUCUCCCUCCUAAGGAGACGACUGCGGGUUCGAGUCCCGUAUGGAGCG | -0.12 |
| ACUCCAUUGGCGUAAUGGUAACGCGUCUCCCUCCUAAGGAGACGACUGCGGGUUCGAGUCCCGUAUGGAUCG | -0.083 |
| ACUCCAUUGGCGUAAUGGUAACGCGUCUCCCUCCUAAGGAGACGAUUGCGGGUUCGAGUCCCGUACGGAAUG | -0.0914 |
| ACUCCAUUGGCGUAAUGGUAACGCGUUUCCCUCCUAAGGAGACGAUUGCGGGUUCGAGUCCCGUACGGGUCG | -0.132 |
| ACUCCAUUGGCGUAAUGGUAACGCGUUUCCCUCCUAAGGAGACGAUUGCGGGUUCGAGUCCCGUACGGGGCG | -0.225 |
| ACUCCAUUGGCGUAAUGGUAACGCGUCUCCCUCCUAAGGAGACGAUUGCGGGUUCGAGUCCCGUAUGGAUCG | -0.0467 |
| ACUCCAUUGGCGUAAUGGUAACGCGUCUCCCUCCUAAGGAGACGAUUGCGGGUUCGAGUCCCGUAUGGAGCG | -0.0356 |
| ACUCCAUUGGCGUAAUGGUAACGCGUUUCCCUCCUAAGGAGACGAUUGCGGGUUCGAGUCCCGUACGGGGUG | -0.0929 |
| ACUCCAUUGGCGUAAUGGUAACGCGUCUCCCUCCUAAGGAGACGAUUGCGGGUUCGAGUCCCGUACGGAGUG | -0.354 |
| ACUCCAUUGGCGUAAUGGUAACGCGUCUCCCUCCUAAGGAGAAGACUGCGGGUUCGAGUCCCGUACGGGUUG | -0.281 |
| ACUCCAUUGGCGUAAUGGUAACGCGUCUCCCUCCUAAGGAGACGAUUGCGGGUUCGAGUCCCGUAUGGGGCG | -0.232 |
| ACUCCAUUGGCGUAAUGGUAACGCGUCUCCCUCCUAAGGAGACGAUUGCGGGUUCGAGUCCCGUAUGGGUCG | -0.0607 |
| ACUCCAUUGGCGUAAUGGUAACGCGUCUCCCUCCUAAGGAGAAGACUGCGGGUUCGAGUCCCGUACGGAUUG | -0.126 |
| ACUCCAUUGGCGUAAUGGUAACGCGUCUCCCUCCUAAGGAGACGACUGCGGGUUCGAGUCCCGUAUGGGGCG | -0.309 |
| ACUCCAUUGGCGUAAUGGUAACGCGUCUCCCUCCUAAGGAGACGACUGCGGGUUCGAGUCCCGUAUGGGUCG | -0.275 |
| ACUCCAUUGGCGUAAUGGUAACGCGUCUCCCUCCUAAGGAGACGACUGCGGGUUCGAGUCCCGUAUGGAUUG | -0.301 |

| Variant | yeast fitness (ln) |
| --- | --- |
| ACUCCAUUGGCGUAAUGGUAACGCGUCUCCCUCCUAAGGAGACGAUUGCGGGUUCGAGUCCCGUACGGGUCG | -0.0463 |
| ACUCCAUUGGCGUAAUGGUAACGCGUCUCCCUCCUAAGGAGACGAUUGCGGGUUCGAGUCCCGUAUGGAACG | -0.085 |
| ACUCCAUUGGCGUAAUGGUAACGCGUUUCCCUCCUAAGGAGACGAUUGCGGGUUCGAGUCCCGUACGGGUUG | -0.408 |
| ACUCCAUUGGCGUAAUGGUAACGCGUCUCCCUCCUAAGGAGACGAUUGCGGGUUCGAGUCCCGUAUGGGGUG | -0.0138 |
| ACUCCAUUGGCGUAAUGGUAACGCGUUUCCCUCCUAAGGAGACGAUUGCGGGUUCGAGUCCCGUACGGAACG | -0.0401 |
| ACUCCAUUGGCGUAAUGGUAACGCGUCUCCCUCCUAAGGAGACGAUUGCGGGUUCGAGUCCCGUACGGAUUG | -0.0375 |
| ACUCCAUUGGCGUAAUGGUAACGCGUCUCCCUCCUAAGGAGAAGACUGCGGGUUCGAGUCCCGUACGGGGUG | -0.187 |
| ACUCCAUUGGCGUAAUGGUAACGCGUCUCCCUCCUAAGGAGAAGACUGCGGGUUCGAGUCCCGUACGGAGUG | -0.0357 |
| ACUCCAUUGGCGUAAUGGUAACGCGUUUCCCUCCUAAGGAGACGACUGCGGGUUCGAGUCCCGUACGGAACG | -0.0863 |
| ACUCCAUUGGCGUAAUGGUAACGCGUCUCCCUCCUAAGGAGACGAUUGCGGGUUCGAGUCCCGUAUGGAGUG | -0.015 |
| ACUCCAUUGGCGUAAUGGUAACGCGUUUCCCUCCUAAGGAGACGACUGCGGGUUCGAGUCCCGUACGGAUUG | -0.186 |
| ACUCCAUUGGCGUAAUGGUAACGCGUUUCCCUCCUAAGGAGACGACUGCGGGUUCGAGUCCCGUACGGAUCG | -0.0697 |
| ACUCCAUUGGCGUAAUGGUAACGCGUCUCCCUCCUAAGGAGACGAUUGCGGGUUCGAGUCCCGUACGGAGCG | -0.0508 |
| ACUCCAUUGGCGUAAUGGUAACGCGUCUCCCUCCUAAGGAGACGAUUGCGGGUUCGAGUCCCGUACGGAUCG | -0.034 |
| ACUCCAUUGGCGUAAUGGUAACGCGUCUCCCUCCUAAGGAGACGAUUGCGGGUUCGAGUCCCGUAUGGAUUG | -0.402 |
| ACUCCAUUGGCGUAAUGGUAACGCGUCUCCCUCCUAAGGAGACGACUGCGGGUUCGAGUCCCGUAUGGAGUG | -0.00743 |
| ACUCCAUUGGCGUAAUGGUAACGCGUCUCCCUCCUAAGGAGAAGACUGCGGGUUCGAGUCCCGUACGGAUCG | -0.0459 |
| ACUCCAUUGGCGUAAUGGUAACGCGUCUCCCUCCUAAGGAGAAGACUGCGGGUUCGAGUCCCGUACGGAGCG | -0.0946 |
| ACUCCAUUGGCGUAAUGGUAACGCGUCUCCCUCCUAAGGAGACGACUGCGGGUUCGAGUCCCGUAUGGGGUG | -0.0387 |
